Results as given in ChEMBL document CHEMBL3632612, “Discovery of WQ-3810: Design, synthesis, and evaluation of 7-(3-alkylaminoazetidin-1-yl)fluoro-quinolones as orally active antibacterial agents” (Eur J Med Chem, 2015).
Values after ≈ are worked out from the molar mass of the structure shown.

What was measured:
Klebsiella pneumoniae [1] = assay: Antibacterial activity against Klebsiella pneumoniae DT-S assessed as growth inhibition at 128 to 0.002 mg/L incubated for 18 hrs at 37 degC by agar dilution method; format: functional
In short: (§1)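 Agar dilution on Mueller Hinton agar per Japanese Society of Chemotherapy standard method; about 10⁴ cfu inoculated onto plates holding two-fold dilution series; incubation 37°C, 18 h; MIC read as growth endpoint.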

[2] = Oral drug absorption in Sprague-Dawley rat at 10 mg/kg, po after 24 hrs by HPLC; format: ADME, organism-based; conditions: in vivo
In short: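 Absorption rate computed as total urinary plus biliary excretion (% of dose, summed means) after oral dosing divided by total after iv dosing; excretion measured in fasted male Sprague-Dawley rats by HPLC over 24 h, bile glucuronides alkaline-hydrolysed.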

Enterobacter cloacae = assay: Antibacterial activity against Enterobacter cloacae IFO13535 assessed as growth inhibition at 128 to 0.002 mg/L incubated for 18 hrs at 37 degC by agar dilution method; format: functional; conditions: IFO13535, 18 h; in short: as §1
[3] = Drug excretion in Sprague-Dawley rat bile assessed as unmetabolized form at 5 mg/kg, iv after 24 hrs by HPLC; format: ADME, organism-based; conditions: read-out: Drug excretion
In short: (§2)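 Six-week male Sprague-Dawley rats, fasted overnight; oral dose suspended in 0.5% methylcellulose, iv dose dissolved in 0.04 N NaOH. Urine from intact rats in metabolic cages, bile from bile duct-cannulated rats, 0–24 h. Bile alkaline-hydrolysed (1 N NaOH, 37°C, 1 h) to convert glucuronides; HPLC with UV 290 nm and internal standard; % of dose; mean ± S.D., three rats.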

[4] = Drug excretion in Sprague-Dawley rat urine at 10 mg/kg, po after 24 hrs by HPLC; format: ADME, organism-based; conditions: read-out: Drug excretion; in short: as §2
Escherichia coli [5] = assay: Antibacterial activity against Escherichia coli KC-14 assessed as growth inhibition at 128 to 0.002 mg/L incubated for 18 hrs at 37 degC by agar dilution method; format: functional; conditions: KC-14, 18 h; in short: as §1
Pseudomonas aeruginosa [6] = assay: Antibacterial activity against Pseudomonas aeruginosa E-2 assessed as growth inhibition at 128 to 0.002 mg/L incubated for 18 hrs at 37 degC by agar dilution method; format: functional; conditions: E-2, 18 h; in short: as §1
[7] = Drug excretion in Sprague-Dawley rat urine at 5 mg/kg, iv after 24 hrs by HPLC; format: ADME, organism-based; conditions: read-out: Drug excretion; in short: as §2
[8] = Solubility of the compound in JP2 solution at pH 6.8 after 24 hrs at 25 degC by HPLC; format: physicochemical
In short: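 Excess solid shaken in JP2 (50 mM potassium dihydrogenphosphate, pH 6.8) at 25°C for 24 h to equilibrium, filtered 0.45 µm; filtrate concentration by reversed-phase UPLC, UV 290 nm; mean ± S.D., n=3.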

Escherichia coli [9] = assay: Antibacterial activity against Escherichia coli 177 assessed as growth inhibition at 128 to 0.002 mg/L incubated for 18 hrs at 37 degC by agar dilution method; format: functional; conditions: Escherichia coli, 177, 18 h; in short: as §1
[10] = system: Acinetobacter calcoaceticus; assay: Antibacterial activity against Acinetobacter calcoaceticus Ac-54 assessed as growth inhibition at 128 to 0.002 mg/L incubated for 18 hrs at 37 degC by agar dilution method; format: functional; conditions: Ac-54, 18 h; in short: as §1
[11] = Drug excretion in Sprague-Dawley rat bile assessed as unmetabolized form at 10 mg/kg, po after 24 hrs by HPLC; format: ADME, organism-based; conditions: read-out: Drug excretion; in short: as §2
Serratia marcescens [12] = assay: Antibacterial activity against Serratia marcescens T-55 assessed as growth inhibition at 128 to 0.002 mg/L incubated for 18 hrs at 37 degC by agar dilution method; format: functional; conditions: T-55, 18 h; in short: as §1
Escherichia coli [13] = assay: Antibacterial activity against Escherichia coli NIHJ assessed as growth inhibition at 128 to 0.002 mg/L incubated for 18 hrs at 37 degC by agar dilution method; format: functional; in short: as §1
Providencia rettgeri = assay: Antibacterial activity against Providencia rettgeri W1008 assessed as growth inhibition at 128 to 0.002 mg/L incubated for 18 hrs at 37 degC by agar dilution method; format: functional; conditions: W1008, 18 h; in short: as §1
Pseudomonas aeruginosa [14] = assay: Antibacterial activity against Pseudomonas aeruginosa 15846 assessed as growth inhibition at 128 to 0.002 mg/L incubated for 18 hrs at 37 degC by agar dilution method; format: functional; conditions: Pseudomonas aeruginosa, 15846, 18 h; in short: as §1
Morganella morganii = assay: Antibacterial activity against Morganella morganii W1026 assessed as growth inhibition at 128 to 0.002 mg/L incubated for 18 hrs at 37 degC by agar dilution method; format: functional; conditions: W1026, 18 h; in short: as §1
Serratia marcescens [15] = assay: Antibacterial activity against Serratia marcescens IFO3736 assessed as growth inhibition at 128 to 0.002 mg/L incubated for 18 hrs at 37 degC by agar dilution method; format: functional; conditions: IFO3736, 18 h; in short: as §1
DNA gyrase = DNA gyrase (Escherichia coli, UniProt P0AES4+P0AES6); assay: Inhibition of Escherichia coli DNA gyrase preincubated for 5 mins at 37 degC before addition of relaxed pBR322 as substrate by supercoiling assay; format: protein-complex assay
[16] = Drug excretion in Sprague-Dawley rat at 10 mg/kg, po after 24 hrs by HPLC; format: ADME, organism-based; conditions: in vivo, read-out: Drug excretion; in short: as §2
Klebsiella pneumoniae [17] = assay: Antibacterial activity against Klebsiella pneumoniae KC-1 assessed as growth inhibition at 128 to 0.002 mg/L incubated for 18 hrs at 37 degC by agar dilution method; format: functional; conditions: KC-1, 18 h; in short: as §1
[18] = Passive permeability of the compound after 5 hrs at 25 degC by PAMPA assay; format: physicochemical; conditions: read-out: Peff
In short: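 PAMPA: 10 µM compound in PBS with 5% MeOH in donor, PBS acceptor; 25°C, 5 h; both sides quantified by HPLC; Peff derived from donor/acceptor concentrations, volumes, 0.3 cm² filter area and 18,000 s; mean ± S.D., n=3.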

Proteus mirabilis = assay: Antibacterial activity against Proteus mirabilis IFO3849 assessed as growth inhibition at 128 to 0.002 mg/L incubated for 18 hrs at 37 degC by agar dilution method; format: functional; conditions: IFO3849, 18 h; in short: as §1
Proteus vulgaris = assay: Antibacterial activity against Proteus vulgaris IFO3167 assessed as growth inhibition at 128 to 0.002 mg/L incubated for 18 hrs at 37 degC by agar dilution method; format: functional; conditions: IFO3167, 18 h; in short: as §1
Pseudomonas aeruginosa [19] = assay: Antibacterial activity against Pseudomonas aeruginosa IFO3445 assessed as growth inhibition at 128 to 0.002 mg/L incubated for 18 hrs at 37 degC by agar dilution method; format: functional; conditions: IFO3445, 18 h; in short: as §1
Citrobacter freundii = assay: Antibacterial activity against Citrobacter freundii IFO1268 assessed as growth inhibition at 128 to 0.002 mg/L incubated for 18 hrs at 37 degC by agar dilution method; format: functional; conditions: IFO1268, 18 h; in short: as §1
[20] = Drug excretion in Sprague-Dawley rat assessed as unmetabolized form at 5 mg/kg, iv after 24 hrs by HPLC; format: ADME, organism-based; conditions: in vivo, read-out: Drug excretion; in short: as §2
Salmonella typhimurium = assay: Antibacterial activity against Salmonella typhimurium IFO13245 assessed as growth inhibition at 128 to 0.002 mg/L incubated for 18 hrs at 37 degC by agar dilution method; format: functional, Salmonella enterica subsp. enterica serovar Typhimurium; conditions: Salmonella enterica, IFO13245, 18 h; in short: as §1

Row | SMILES | MIC (Klebsiella pneumoniae [1]) | Fa at 24 h [2] | MIC (Enterobacter cloacae) | dose excreted at 24 h [4] | MIC (Escherichia coli [5]) | MIC (Pseudomonas aeruginosa [6]) | solubility at 24 h [8] | MIC (Escherichia coli [9]) | MIC [10] | dose excreted at 24 h [11] | MIC (Serratia marcescens [12]) | MIC (Escherichia coli [13]) | MIC (Providencia rettgeri) | MIC (Morganella morganii) | MIC (Serratia marcescens [15]) | MIC (Klebsiella pneumoniae [17]) | MIC (Proteus mirabilis) | MIC (Proteus vulgaris) | MIC (Citrobacter freundii) | MIC (Salmonella typhimurium) | other results
1 | CNC1CN(c2c(F)cc3c(=O)c(C(=O)O)cn(-c4nc(N)c(F)cc4F)c3c2C)C1 | 0.077 µg/mL (≈ 0.178 µM) | 31% | 0.077 µg/mL (≈ 0.178 µM) | 13% | 0.006 µg/mL (≈ 0.0138 µM) | 0.077 µg/mL (≈ 0.178 µM) | 3.1 µg/mL (≈ 7.15 µM) | 0.006 µg/mL (≈ 0.0138 µM) | 0.077 µg/mL (≈ 0.178 µM) | 16% | 0.077 µg/mL (≈ 0.178 µM) | 0.006 µg/mL (≈ 0.0138 µM) | 0.077 µg/mL (≈ 0.178 µM) | 0.077 µg/mL (≈ 0.178 µM) | 0.077 µg/mL (≈ 0.178 µM) | 0.077 µg/mL (≈ 0.178 µM) | 0.077 µg/mL (≈ 0.178 µM) | 0.077 µg/mL (≈ 0.178 µM) | 0.077 µg/mL (≈ 0.178 µM) | 0.077 µg/mL (≈ 0.178 µM) | dose excreted at 24 h [3]: 41%; dose excreted at 24 h [7]: 49%; MIC (Pseudomonas aeruginosa [14]): 0.077 µg/mL (≈ 0.178 µM); IC50 (DNA gyrase): 554 nM; dose excreted at 24 h [16]: 28%; Papp at 5 h [18]: 0.19 ×10⁻⁶ cm/s; MIC (Pseudomonas aeruginosa [19]): 0.077 µg/mL (≈ 0.178 µM); dose excreted at 24 h [20]: 90%
2 | CCCNC1CN(c2c(F)cc3c(=O)c(C(=O)O)cn(-c4nc(N)c(F)cc4F)c3c2C)C1 | 0.21 µg/mL (≈ 0.455 µM) | > 90% | 0.21 µg/mL (≈ 0.455 µM) | 17% | 0.012 µg/mL (≈ 0.026 µM) | 0.21 µg/mL (≈ 0.455 µM) | 41 µg/mL (≈ 88.9 µM) | 0.012 µg/mL (≈ 0.026 µM) | 0.21 µg/mL (≈ 0.455 µM) | 74% | 0.21 µg/mL (≈ 0.455 µM) | 0.012 µg/mL (≈ 0.026 µM) | 0.21 µg/mL (≈ 0.455 µM) | 0.21 µg/mL (≈ 0.455 µM) | 0.21 µg/mL (≈ 0.455 µM) | 0.21 µg/mL (≈ 0.455 µM) | 0.21 µg/mL (≈ 0.455 µM) | 0.21 µg/mL (≈ 0.455 µM) | 0.21 µg/mL (≈ 0.455 µM) | 0.21 µg/mL (≈ 0.455 µM) | MIC (Pseudomonas aeruginosa [14]): 0.21 µg/mL (≈ 0.455 µM); IC50 (DNA gyrase): 412 nM; dose excreted at 24 h [16]: 91%; Papp at 5 h [18]: 1.1 ×10⁻⁶ cm/s; MIC (Pseudomonas aeruginosa [19]): 0.21 µg/mL (≈ 0.455 µM)
3 | C[C@H]1COc2c(N3CCN(C)CC3)c(F)cc3c(=O)c(C(=O)O)cn1c23.C[C@H]1COc2c(N3CCN(C)CC3)c(F)cc3c(=O)c(C(=O)O)cn1c23.O [LEVOFLOXACIN] | 0.12 µg/mL |  | 0.12 µg/mL |  | 0.019 µg/mL |  |  | 0.019 µg/mL | 0.12 µg/mL |  | 0.12 µg/mL | 0.019 µg/mL | 0.12 µg/mL | 0.12 µg/mL | 0.12 µg/mL | 0.12 µg/mL | 0.12 µg/mL | 0.12 µg/mL | 0.12 µg/mL | 0.12 µg/mL | 
